Measured values collected from several papers.
Each line is one published result; the experiments were not run side by side.
Observed: enzyme activity
Action: inhibitor
rep main protease: Replicase polyprotein 1ab, main protease (rep, Severe acute respiratory syndrome coronavirus 2, UniProt P0DTD1)
rep papain-like protease: Replicase polyprotein 1ab, papain-like protease (rep, Severe acute respiratory syndrome coronavirus 2, UniProt P0DTD1)

SMILES | target | method | tested at | time | pH | inhibition [%]
Cc1c(-c2cnccn2)ssc1=S | rep main protease | – | 20 µM | – | – | 97.6
Cc1ccc2nc(Cl)c(C=Nc3cc(Br)ccn3)cc2c1 | rep papain-like protease | – | 100 µM | – | – | 23.9
O=c1c(O)c(-c2ccc(O)cc2)oc2cc(O)cc(O)c12 | rep main protease | FRET | 10 µM | 10 min | – | 45
C/N=c1\nc(-c2ccccc2)n(-c2ccccc2)s1 | rep main protease | – | 1 µM | – | – | 96.3
Cc1cc(NC(=O)c2cc3c(=O)n4cccc(C)c4nc3n2C)ccc1Br | rep main protease | – | 1 mM | – | – | 82
Cc1cccc2cc(/C=N\c3ccc(-c4nc5ccccc5[nH]4)cc3)c(Cl)nc12 | rep papain-like protease | – | 100 µM | – | – | 44.9
O=c1c(O)c(-c2ccc(O)cc2)oc2cc(O)cc(O)c12 | rep main protease | – | 20 µM | – | – | 12
Cc1ncc(/C=C\C(=O)N2C[C@@H](NC(=O)c3ccc[nH]c3=O)CC3(CCOCC3)C2)c(=O)[nH]1 | rep main protease | – | 5 µM | – | – | 15.5
Clc1nc2ccccc2cc1/C=N\c1ccc(-c2nc3ccccc3[nH]2)cc1 | rep papain-like protease | – | 10 µM | – | – | 3.9
O=c1cc(-c2ccc(O)cc2)oc2cc(O)c(O)c(O)c12 | rep main protease | – | 10 µM | – | – | 90.7
O=C1C=C(O)C(=O)c2ccccc21 | rep main protease | – | 10 µM | – | – | -1.7
Cn1c(C(=O)Nc2ccc(Cl)cc2)cc2c(=O)n3ccccc3nc21 | rep main protease | – | 1 mM | – | – | 72
COc1cc(C)cc2c1C(=O)C=CC2=O | rep main protease | – | 0.1 µM | – | – | -4.4
O=C(Nc1cccc(C(F)(F)F)c1)c1ccc([N+](=O)[O-])o1 | rep main protease | – | 20 µM | – | – | 1.47
O=C(O)c1ccc(O)c(O)c1 | rep main protease | FRET | 10 µM | 10 min | – | < 25
Cc1ccc2nc(Cl)c(/C=N/c3cccc([N+](=O)[O-])c3)cc2c1 | rep papain-like protease | – | 10 µM | – | – | 5.3
C[C@@H]1O[C@@H](OC[C@H]2O[C@@H](OCCc3ccc(O)c(O)c3)[C@H](OC(=O)/C=C/c3ccc(O)c(O)c3)[C@@H](O)[C@@H]2O)[C@H](O)[C@H](O)[C@H]1O | rep main protease | – | 10 µM | – | – | 61.7
Cc1ccc(NC(=O)c2cc3c(=O)n4cccc(C)c4nc3n2C)cc1Cl | rep main protease | – | 1 µM | – | – | 6.4
O=C(Oc1cc([N+](=O)[O-])ccc1F)c1cccc2[nH]ccc12 | rep main protease | fluorescence | 10 µM | – | pH 7.2 | 2
O=C1C=CC(=O)c2ccccc21 | rep main protease | – | 1 µM | – | – | 90.5
Cn1cc2c(n1)c(=O)n(Cc1ccc(F)cc1)c1nn(CCOc3ccc(F)cc3)c(=O)n21 | rep main protease | – | 20 µM | – | – | 13
CCc1ccc(NC(=O)c2cc3c(=O)n4ccccc4nc3n2C)cc1 | rep main protease | – | 10 µM | – | – | 28
O=C1C=CC(=O)c2c(O)cccc21 | rep main protease | – | 0.1 µM | – | – | 20.3
CC[C@H](NC(=O)OCc1ccccc1)C(=O)N[C@H](C(=O)N[C@@H](CC(C)C)C(=O)N(C)N(C#N)CCC(N)=O)C(C)(C)C | rep main protease | fluorescence | 50 µM | – | pH 7.2 | 100
O=C(/C=C/c1ccc(O)c(O)c1)OC1CC(OC(=O)/C=C/c2ccc(O)c(O)c2)(C(=O)O)CC(O)C1O (stereo not drawn) | rep main protease | – | 10 µM | – | – | 27.8
C[C@]1(C(=O)NC[C@H](NC(=O)c2cncc3[nH]ccc23)c2ccc3ccccc3c2)CCNC1=O | rep main protease | – | 5 µM | – | – | 13.7

SMILES | target | method | tested at | time | pH | inhibition [%]
CCOC(=O)COc1cc(C)cc2c1C(=O)C=CC2=O | rep main protease | – | 0.1 µM | – | – | 29.6
CC(C)=CCc1cc(-c2oc3cc(O)cc(O)c3c(=O)c2O)ccc1O | rep papain-like protease | – | 8 µM | – | – | 59.9
N#CC(c1ccc2c(c1)OCO2)N(Cc1ccccc1)C(=O)c1sc2ccccc2c1Cl (stereo not drawn) | rep main protease | – | 20 µM | – | – | 8.09
COCOc1cc(C)cc2c1C(=O)C=CC2=O | rep main protease | – | 0.1 µM | – | – | 3
Cc1cccn2c(=O)c3cc(C(=O)Nc4ccc(N(C)C)cc4)n(C)c3nc12 | rep main protease | – | 1 mM | – | – | 64
COc1cc(O)c2c(=O)c(O)c(-c3ccc(O)c(O)c3)oc2c1 | rep main protease | – | 20 µM | – | – | 52
Cn1c(C(=O)Nc2ccc3c(c2)OCCO3)cc2c(=O)n3ccccc3nc21 | rep main protease | – | 100 µM | – | – | 71
O=c1cc(-c2ccccc2)oc2cc(O)c(O)c(O)c12 | rep main protease | – | 100 µM | – | – | 99.4
S=c1[nH]c2ccccc2s1 | rep main protease | – | 20 µM | – | – | 63.6
O=C1NCc2c1cccc2C(=O)N[C@H](CNC(=O)c1ccnc2[nH]ncc12)c1ccccc1 | rep main protease | – | 5 µM | – | – | 10
COc1cc(C[C@@H](C)[C@@H](C)Cc2cc(O)c(OC)c(OC)c2)cc(O)c1OC | rep main protease | FRET | 8 µM | – | – | 58
C=C[C@@H]1C[C@]1(NC(=O)[C@@H]1C[C@@H]2CN1C(=O)[C@H](C(C)(C)C)NC(=O)O[C@@H]1C[C@H]1CCCCCc1nc3ccc(OC)cc3nc1O2)C(=O)NS(=O)(=O)C1CC1.O | rep main protease | – | 20 µM | – | – | 1.19
CC1=CC(=O)c2c(O)cccc2C1=O | rep main protease | – | 10 µM | – | – | 7.7
NC(=O)c1c[nH]c(Cc2ccccc2)cc1=O | rep main protease | – | 20 µM | – | – | 10.9
CN(C(=O)[C@H](Cc1ccccc1)NC(=O)OCc1ccccc1)N(C#N)CCC(N)=O | rep main protease | fluorescence | 50 µM | – | pH 7.2 | 100
C[C@@H]1O[C@@H](O[C@@H]2[C@@H](O)[C@H](OCCc3ccc(O)c(O)c3)O[C@H](CO)[C@H]2OC(=O)/C=C/c2ccc(O)c(O)c2)[C@H](O)[C@H](O)[C@H]1O | rep papain-like protease | – | 50 µM | – | – | 15.6
CC[PH](CC)(CC)[Au][S][C@@H]1O[C@H](COC(C)=O)[C@@H](OC(C)=O)[C@H](OC(C)=O)[C@H]1OC(C)=O | rep main protease | – | 20 µM | – | – | 100
CCOC(=O)c1ccc(OC(=O)CCCCCNC(=N)N)cc1 | rep main protease | – | 10 µM | – | – | 3
Oc1cc(O)c2c(c1)OC(c1ccc(O)c(O)c1)C(O)C2 (stereo not drawn) | rep main protease | – | 20 µM | – | – | 22.6
O=C(O)[C@H]1O[C@@H](Oc2cc3oc(-c4ccc(O)cc4)cc(=O)c3c(O)c2O)[C@H](O)[C@@H](O)[C@@H]1O | rep papain-like protease | – | 50 µM | – | – | 41.8
CC(C)C[C@H](NC(=O)[C@@H](NC(=O)OCc1ccccc1)C(C)(C)C)C(=O)N(C)N(C#N)CCC(N)=O | rep main protease | fluorescence | 50 µM | – | pH 7.2 | 100
COc1c(O)cc(O)c2c(=O)cc(-c3ccccc3)oc12 | rep main protease | – | 100 µM | – | – | 3.6
COc1ccc(OC)c2c1C(=O)C=CC2=O | rep main protease | – | 10 µM | – | – | 78.5
O=C(O)Cc1ccc(O)c([N+](=O)[O-])c1 | rep main protease | FRET | 10 µM | 10 min | – | < 25
O=C(CSc1nnc2c(n1)[nH]c1ccccc12)Nc1cccc(S(=O)(=O)N2CCOCC2)c1 | rep main protease | – | 100 µg/mL | – | – | 0
